{"source": "ChEMBL document CHEMBL1649199", "about": "(Antimicrob Agents Chemother, 2009)", "key": {"Plasmodium falciparum [1]": {"test_system": "Plasmodium falciparum", "experiment": "Antimicrobial activity against Plasmodium falciparum FCM29 harboring Pfcrt, Pfmdr1, Pfmrp, and Pfnhe-1 polymorphisms assessed as growth inhibition after 48 hrs by scintillation counting", "format": "functional, organism-based", "conditions": "FCM29, 48 h", "how_it_was_run": "(§1)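 Culture-adapted strains in RPMI 1640 with 10% human serum, 25 mM HEPES, 25 mM NaHCO3, type A+ blood, 10% O2/5% CO2/85% N2, 37°C; sorbitol-synchronized twice. Rings >95%, 0.5% parasitemia, 1.5% hematocrit; drug (methanol then water) final 0.125–400 nM or 5.3–3,387 nM. [3H]hypoxanthine 1 μCi/well at time zero, 48 h; freeze-thaw, harvest, scintillation; IC50 versus drug-free control by nonlinear regression of log dose-response.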"}, "Plasmodium falciparum [2]": {"test_system": "Plasmodium falciparum", "experiment": "Antimicrobial activity against Plasmodium falciparum W2 harboring Pfcrt, Pfmdr1, Pfmrp, and Pfnhe-1 polymorphisms assessed as growth inhibition after 48 hrs by scintillation counting", "format": "functional, organism-based", "conditions": "W2, 48 h", "how_it_was_run": "(§2)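 Sorbitol-synchronized (twice) culture-adapted strains were grown in type A+ human blood in RPMI 1640 with 10% human serum, 25 mM HEPES and 25 mM NaHCO3, at 37°C under 10% O2/5% CO2/85% N2. Rings (>95%) at 0.5% parasitemia and 1.5% hematocrit were exposed to drug, methanol then water, final 0.125–400 nM or 5.3–3,387 nM, with 1 μCi [3H]hypoxanthine for 48 h. IC50 from nonlinear regression versus drug-free controls.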"}, "Plasmodium falciparum [3]": {"test_system": "Plasmodium falciparum", "experiment": "Antimicrobial activity against Plasmodium falciparum IMT K2 harboring Pfcrt, Pfmdr1, Pfmrp, and Pfnhe-1 polymorphisms assessed as growth inhibition after 48 hrs by scintillation counting", "format": "functional, organism-based", "conditions": "IMT K2, 48 h", "how_it_was_run": "as §1"}, "Plasmodium falciparum [4]": {"test_system": "Plasmodium falciparum", "experiment": "Antimicrobial activity against Plasmodium falciparum IMT 8425 harboring Pfcrt, Pfmdr1, Pfmrp, and Pfnhe-1 polymorphisms assessed as growth inhibition after 48 hrs by scintillation counting", "format": "functional, organism-based", "conditions": "IMT 8425, 48 h", "how_it_was_run": "as §2"}, "Plasmodium falciparum [5]": {"test_system": "Plasmodium falciparum", "experiment": "Antimicrobial activity against Plasmodium falciparum IMT Bres harboring Pfcrt, Pfmdr1, Pfmrp, and Pfnhe-1 polymorphisms assessed as growth inhibition after 48 hrs by scintillation counting", "format": "functional, organism-based", "how_it_was_run": "as §2"}, "Plasmodium falciparum [6]": {"test_system": "Plasmodium falciparum", "experiment": "Antimicrobial activity against Plasmodium falciparum ms4760-6 assessed as growth inhibition after 48 hrs by scintillation counting", "conditions": "ms4760-6, 48 h"}, "Plasmodium falciparum [7]": {"test_system": "Plasmodium falciparum", "experiment": "Antimicrobial activity against Plasmodium falciparum ms4760-7 assessed as growth inhibition after 48 hrs by scintillation counting", "conditions": "ms4760-7, 48 h"}, "Plasmodium falciparum [8]": {"test_system": "Plasmodium falciparum", "experiment": "Antimicrobial activity against Plasmodium falciparum IMT A4 harboring Pfcrt, Pfmdr1, Pfmrp, and Pfnhe-1 polymorphisms assessed as growth inhibition after 48 hrs by scintillation counting", "format": "functional, organism-based", "conditions": "IMT A4, 48 h", "how_it_was_run": "as §1"}, "Plasmodium falciparum [9]": {"test_system": "Plasmodium falciparum", "experiment": "Antimicrobial activity against Plasmodium falciparum IMT 16116 harboring Pfcrt, Pfmdr1, Pfmrp, and Pfnhe-1 polymorphisms assessed as growth inhibition after 48 hrs by scintillation counting", "format": "functional, organism-based", "conditions": "IMT 16116, 48 h", "how_it_was_run": "as §2"}, "Plasmodium falciparum [10]": {"test_system": "Plasmodium falciparum", "experiment": "Antimicrobial activity against Plasmodium falciparum IMT 10354 harboring Pfcrt, Pfmdr1, Pfmrp, and Pfnhe-1 polymorphisms assessed as growth inhibition after 48 hrs by scintillation counting", "format": "functional, organism-based", "conditions": "IMT 10354, 48 h", "how_it_was_run": "as §2"}, "Plasmodium falciparum [11]": {"test_system": "Plasmodium falciparum", "experiment": "Antimicrobial activity against Plasmodium falciparum IMT 10500 harboring Pfcrt, Pfmdr1, Pfmrp, and Pfnhe-1 polymorphisms assessed as growth inhibition after 48 hrs by scintillation counting", "format": "functional, organism-based", "conditions": "IMT 10500, 48 h", "how_it_was_run": "as §2"}, "Plasmodium falciparum [12]": {"test_system": "Plasmodium falciparum", "experiment": "Antimicrobial activity against Plasmodium falciparum IMT 9996 harboring Pfcrt, Pfmdr1, Pfmrp, and Pfnhe-1 polymorphisms assessed as growth inhibition after 48 hrs by scintillation counting", "format": "functional, organism-based", "conditions": "IMT 9996, 48 h", "how_it_was_run": "as §2"}, "Plasmodium falciparum [13]": {"test_system": "Plasmodium falciparum", "experiment": "Antimicrobial activity against Plasmodium falciparum IMT K14 harboring Pfcrt, Pfmdr1, Pfmrp, and Pfnhe-1 polymorphisms assessed as growth inhibition after 48 hrs by scintillation counting", "format": "functional, organism-based", "conditions": "IMT K14, 48 h", "how_it_was_run": "as §2"}, "Plasmodium falciparum [14]": {"test_system": "Plasmodium falciparum", "experiment": "Antimicrobial activity against Plasmodium falciparum IMT 6311 harboring Pfcrt, Pfmdr1, Pfmrp, and Pfnhe-1 polymorphisms assessed as growth inhibition after 48 hrs by scintillation counting", "format": "functional, organism-based", "conditions": "IMT 6311, 48 h", "how_it_was_run": "as §2"}, "Plasmodium falciparum [15]": {"test_system": "Plasmodium falciparum", "experiment": "Antimicrobial activity against Plasmodium falciparum IMT 31 harboring Pfcrt, Pfmdr1, Pfmrp, and Pfnhe-1 polymorphisms assessed as growth inhibition after 48 hrs by scintillation counting", "format": "functional, organism-based", "conditions": "IMT 31, 48 h", "how_it_was_run": "as §2"}, "Plasmodium falciparum [16]": {"test_system": "Plasmodium falciparum", "experiment": "Antimicrobial activity against Plasmodium falciparum IMT 16332 harboring Pfcrt, Pfmdr1, Pfmrp, and Pfnhe-1 polymorphisms assessed as growth inhibition after 48 hrs by scintillation counting", "format": "functional, organism-based", "conditions": "IMT 16332, 48 h", "how_it_was_run": "as §2"}, "Plasmodium falciparum [17]": {"test_system": "Plasmodium falciparum", "experiment": "Antimicrobial activity against Plasmodium falciparum IMT K4 harboring Pfcrt, Pfmdr1, Pfmrp, and Pfnhe-1 polymorphisms assessed as growth inhibition after 48 hrs by scintillation counting", "format": "functional, organism-based", "conditions": "IMT K4, 48 h", "how_it_was_run": "as §2"}, "Plasmodium falciparum [18]": {"test_system": "Plasmodium falciparum", "experiment": "Antimicrobial activity against Plasmodium falciparum FCR3 harboring Pfcrt, Pfmdr1, Pfmrp, and Pfnhe-1 polymorphisms assessed as growth inhibition after 48 hrs by scintillation counting", "format": "functional, organism-based", "conditions": "FCR3, 48 h", "how_it_was_run": "as §2"}, "Plasmodium falciparum [19]": {"test_system": "Plasmodium falciparum", "experiment": "Antimicrobial activity against Plasmodium falciparum PA harboring Pfcrt, Pfmdr1, Pfmrp, and Pfnhe-1 polymorphisms assessed as growth inhibition after 48 hrs by scintillation counting", "format": "functional, organism-based", "how_it_was_run": "as §1"}, "Plasmodium falciparum [20]": {"test_system": "Plasmodium falciparum", "experiment": "Antimicrobial activity against Plasmodium falciparum IMT L1 harboring Pfcrt, Pfmdr1, Pfmrp, and Pfnhe-1 polymorphisms assessed as growth inhibition after 48 hrs by scintillation counting", "format": "functional, organism-based", "conditions": "IMT L1, 48 h", "how_it_was_run": "as §1"}, "Plasmodium falciparum [21]": {"test_system": "Plasmodium falciparum", "experiment": "Antimicrobial activity against Plasmodium falciparum 3D7 harboring Pfcrt, Pfmdr1, Pfmrp, and Pfnhe-1 polymorphisms assessed as growth inhibition after 48 hrs by scintillation counting", "format": "functional, organism-based", "conditions": "3D7, 48 h", "how_it_was_run": "as §2"}, "Plasmodium falciparum [22]": {"test_system": "Plasmodium falciparum", "experiment": "Antimicrobial activity against Plasmodium falciparum D6 harboring Pfcrt, Pfmdr1, Pfmrp, and Pfnhe-1 polymorphisms assessed as growth inhibition after 48 hrs by scintillation counting", "format": "functional, organism-based", "conditions": "D6, 48 h", "how_it_was_run": "as §2"}, "Plasmodium falciparum [23]": {"test_system": "Plasmodium falciparum", "experiment": "Antimicrobial activity against Plasmodium falciparum IMT 10336 harboring Pfcrt, Pfmdr1, Pfmrp, and Pfnhe-1 polymorphisms assessed as growth inhibition after 48 hrs by scintillation counting", "format": "functional, organism-based", "conditions": "IMT 10336, 48 h", "how_it_was_run": "as §2"}, "Plasmodium falciparum [24]": {"test_system": "Plasmodium falciparum", "experiment": "Antimicrobial activity against Plasmodium falciparum IMT Vol harboring Pfcrt, Pfmdr1, Pfmrp, and Pfnhe-1 polymorphisms assessed as growth inhibition after 48 hrs by scintillation counting", "format": "functional, organism-based", "how_it_was_run": "as §2"}, "Plasmodium falciparum [25]": {"test_system": "Plasmodium falciparum", "experiment": "Antimicrobial activity against Plasmodium falciparum IMT 9881 harboring Pfcrt, Pfmdr1, Pfmrp, and Pfnhe-1 polymorphisms assessed as growth inhibition after 48 hrs by scintillation counting", "format": "functional, organism-based", "conditions": "IMT 9881, 48 h", "how_it_was_run": "as §2"}}}
{"smiles": "C=C[C@H]1CN2CC[C@H]1C[C@H]2[C@H](O)c1ccnc2ccc(OC)cc12", "note": "[QUININE]", "values": [{"measurement": "IC50", "setting": "Plasmodium falciparum [1]", "result": 580, "unit": "nM"}, {"measurement": "IC50", "setting": "Plasmodium falciparum [2]", "result": 686, "unit": "nM"}, {"measurement": "IC50", "setting": "Plasmodium falciparum [3]", "result": 599, "unit": "nM"}, {"measurement": "IC50", "setting": "Plasmodium falciparum [4]", "result": 148, "unit": "nM"}, {"measurement": "IC50", "setting": "Plasmodium falciparum [5]", "result": 500, "unit": "nM"}, {"measurement": "IC50", "setting": "Plasmodium falciparum [6]", "result": 582, "unit": "nM"}, {"measurement": "IC50", "setting": "Plasmodium falciparum [7]", "result": 764, "unit": "nM"}, {"measurement": "IC50", "setting": "Plasmodium falciparum [8]", "result": 605, "unit": "nM"}, {"measurement": "IC50", "setting": "Plasmodium falciparum [9]", "result": 204, "unit": "nM"}, {"measurement": "IC50", "setting": "Plasmodium falciparum [10]", "result": 58, "unit": "nM"}, {"measurement": "IC50", "setting": "Plasmodium falciparum [11]", "result": 210, "unit": "nM"}, {"measurement": "IC50", "setting": "Plasmodium falciparum [12]", "result": 1040, "unit": "nM"}, {"measurement": "IC50", "setting": "Plasmodium falciparum [13]", "result": 1310, "unit": "nM"}, {"measurement": "IC50", "setting": "Plasmodium falciparum [14]", "result": 453, "unit": "nM"}, {"measurement": "IC50", "setting": "Plasmodium falciparum [15]", "result": 371, "unit": "nM"}, {"measurement": "IC50", "setting": "Plasmodium falciparum [16]", "result": 83, "unit": "nM"}, {"measurement": "IC50", "setting": "Plasmodium falciparum [17]", "result": 1030, "unit": "nM"}, {"measurement": "IC50", "setting": "Plasmodium falciparum [18]", "result": 334, "unit": "nM"}, {"measurement": "IC50", "setting": "Plasmodium falciparum [19]", "result": 625, "unit": "nM"}, {"measurement": "IC50", "setting": "Plasmodium falciparum [20]", "result": 575, "unit": "nM"}, {"measurement": "IC50", "setting": "Plasmodium falciparum [21]", "result": 128, "unit": "nM"}, {"measurement": "IC50", "setting": "Plasmodium falciparum [22]", "result": 62, "unit": "nM"}, {"measurement": "IC50", "setting": "Plasmodium falciparum [23]", "result": 271, "unit": "nM"}, {"measurement": "IC50", "setting": "Plasmodium falciparum [24]", "result": 421, "unit": "nM"}, {"measurement": "IC50", "setting": "Plasmodium falciparum [25]", "result": 57, "unit": "nM"}]}
